PMC3063522 (Journal of agricultural and food chemistry, 2011)
Converted amounts (≈) assume the structure as drawn. “Also recorded” adds a separate entry of the source.

Experiments:
[1] = test system: Phomopsis obscurans; experiment: Antifungal broth dilution microbioassay, Phomopsis obscurans; format: cell-based
Outline: (§1)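 Broth microdilution adapted from the NCCLS M27-A yeast method for conidia-forming filamentous plant-pathogenic fungi. The commercial fungicide captan served as the internal standard in every assay. Means were compared by SAS analysis of variance with Fisher's protected LSD. For P. viticola and P. obscurans, activity was read at 120 and 144 h of incubation.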

[2] = Cytotoxicity; format: cell-based; settings: pig, LLC-PK11 kidney epithelial cells
Outline: (§2)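 Anti-proliferative assay run alongside four human tumour lines (SK-MEL, KB, BT-549, SK-OV-3) and two noncancerous kidney lines (Vero, LLC-PK11). Doxorubicin served as the positive control.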

[3] = Cytotoxicity; format: cell-based; settings: human, KB oral epidermal carcinoma cells
Outline: as §2

[4] = Cytotoxicity to RAW 264.7 cells in the iNOS assay; format: cell-based, mouse; settings: mouse, RAW 264.7 macrophages
[5] = Cytotoxicity; format: cell-based; settings: African green monkey, Vero kidney fibroblasts
Outline: as §2

[6] = Cytotoxicity; format: cell-based; settings: human, SK-MEL malignant melanoma cells
Outline: as §2

[7] = Cytotoxicity; format: cell-based; settings: human, SK-OV-3 ovary carcinoma cells
Outline: as §2

[8] = Cytotoxicity; format: cell-based; settings: human, BT-549 breast ductal carcinoma cells
Outline: as §2

[9] = Cytotoxicity towards HL-60 cells in the antioxidant assay; format: cell-based; settings: human, HL-60 promyelocytic leukemia cells
[10] = test system: Phomopsis viticola; experiment: Antifungal broth dilution microbioassay, Phomopsis viticola; format: cell-based
Outline: as §1

[11] = test system: mosquito larvae; experiment: Mosquito larvae toxicity bioassay; format: in vivo; settings: Figure 4
Outline: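 Larval toxicity bioassay, run in triplicate. Controls were untreated, DMSO-acetone carrier, and permethrin as the positive control.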

[12] = 120 and 144 h (from 120 to 144 h)
[13] = at the highest concentrations, Figure 2D

With `CC(C)/C=C/c1c(O)cc(/C=C/C2=CC(=O)OC2CC(=O)O)cc1O` (stereo not drawn) [Compound 4, SB-1] the “Antifungal activity against P. obscurans” value [1, 12] was “did not exhibit any activity”, the IC50 [2] was > 25 µg/mL and the IC50 [3] was > 25 µg/mL. For the same compound, the IC50 [4] was > 25 µg/mL, the IC50 [5] was > 25 µg/mL and the IC50 [6] was > 25 µg/mL. For the same compound, the IC50 [7] was > 25 µg/mL, the IC50 [8] was > 25 µg/mL and the IC50 [9] was > 25 µg/mL.
For `CC(C)/C=C/c1c(O)cc(/C=C/c2ccccc2)cc1O` [Compound 6, arahypin-1], the “Antifungal activity against P. obscurans” value [1, 12] was “highest levels of inhibition”, the “Antifungal activity against P. obscurans” value ([1]; 144 h of incubation) was “more fungicidal” and the IC50 [2] was > 25 µg/mL. The IC50 [3] was > 25 µg/mL, the IC50 [4] was > 25 µg/mL and the IC50 [5] was > 25 µg/mL. For the same compound, the IC50 [6] was > 25 µg/mL, the IC50 [7] was > 25 µg/mL and the IC50 [8] was > 25 µg/mL. The IC50 [9] was > 31.3 µg/mL and the “Antifungal activity against P. viticola” value ([10]; 144 h of incubation) was “more fungicidal”.
In the case of `COc1cccc(/C=C/c2ccc(O)cc2)c1` [Compound 13], the IC50 [2] is reported as > 25 µg/mL, the IC50 [3] is reported as > 25 µg/mL and the IC50 [4] is reported as 19.5 µg/mL (≈ 86.2 µM). For the same compound, the IC50 [5] was > 25 µg/mL, the IC50 [6] was > 25 µg/mL and the “Toxicity to mosquito larvae” value [11] was “highest activity; also recorded: very low compared to the positive control permethrin”. The IC50 [7] was > 25 µg/mL, the IC50 [8] was > 25 µg/mL and the IC50 [9] was 4 µg/mL (≈ 17.7 µM). The “Antifungal activity against P. viticola” value [10, 13] was “appreciable activity”.
For `Oc1cccc(/C=C/c2ccccc2)c1` [Compound 14], the IC50 [2] was > 25 µg/mL, the IC50 [3] was > 25 µg/mL and the IC50 [4] was 22 µg/mL (≈ 112 µM). The IC50 [5] was > 25 µg/mL, the IC50 [6] was > 25 µg/mL and the “Toxicity to mosquito larvae” value [11] was “highest activity; also recorded: very low compared to the positive control permethrin”. For the same compound, the IC50 [7] was > 25 µg/mL, the IC50 [8] was > 25 µg/mL and the IC50 [9] was 19 µg/mL (≈ 96.8 µM).
In the case of `Oc1ccc(/C=C/c2cccc(O)c2)cc1` [Compound 15, trans-3,4′-dihydroxystilbene], the IC50 [2] is reported as 12 µg/mL (≈ 56.5 µM), the IC50 [3] is reported as > 25 µg/mL and the IC50 [4] is reported as > 25 µg/mL. The IC50 [5] was 19.5 µg/mL (≈ 91.9 µM), the IC50 [6] was > 25 µg/mL and the IC50 [7] was > 25 µg/mL. For the same compound, the IC50 [8] was > 25 µg/mL and the IC50 [9] was 4 µg/mL (≈ 18.8 µM).
With `Oc1cccc(CCc2ccccc2)c1` [Compound 16] the IC50 [2] was > 25 µg/mL, the IC50 [3] was > 25 µg/mL and the IC50 [4] was > 25 µg/mL. For the same compound, the IC50 [5] was > 25 µg/mL, the IC50 [6] was > 25 µg/mL and the “Toxicity to mosquito larvae” value [11] was “highest activity; also recorded: very low compared to the positive control permethrin”. For the same compound, the IC50 [7] was > 25 µg/mL, the IC50 [8] was > 25 µg/mL and the IC50 [9] was 17 µg/mL (≈ 85.7 µM). The “Antifungal activity against P. viticola” value ([10]; 144 h of incubation) was “statistically higher activity compared to 14” and the “Antifungal activity against P. viticola” value [10, 13] was “appreciable activity”.
For `COc1cccc(CCc2ccc(O)cc2)c1` [Compound 17], the IC50 [2] was > 25 µg/mL, the IC50 [3] was > 25 µg/mL and the IC50 [4] was > 25 µg/mL. The IC50 [5] was > 25 µg/mL, the IC50 [6] was > 25 µg/mL and the IC50 [7] was > 25 µg/mL. For the same compound, the IC50 [8] was > 25 µg/mL and the IC50 [9] was 9 µg/mL (≈ 39.4 µM).
With `COc1cc(/C=C/c2ccccc2)cc(OC)c1` [Compound 18] the IC50 [2] was > 25 µg/mL, the IC50 [3] was > 25 µg/mL and the IC50 [4] was > 25 µg/mL. For the same compound, the IC50 [5] was > 25 µg/mL, the IC50 [6] was > 25 µg/mL and the “Toxicity to mosquito larvae” value [11] was “highest activity; also recorded: very low compared to the positive control permethrin”. The IC50 [7] was > 25 µg/mL, the IC50 [8] was > 25 µg/mL and the IC50 [9] was > 25 µg/mL.
In the case of `COc1cc(O)cc(/C=C/c2ccccc2)c1` [Compound 19], the IC50 [2] is reported as > 25 µg/mL, the IC50 [3] is reported as > 25 µg/mL and the IC50 [4] is reported as 12 µg/mL (≈ 53 µM). The IC50 [5] was > 25 µg/mL, the IC50 [6] was > 25 µg/mL and the “Toxicity to mosquito larvae” value [11] was “highest activity; also recorded: somewhat greater activity”. The IC50 [7] was > 25 µg/mL, the IC50 [8] was > 25 µg/mL and the IC50 [9] was 18 µg/mL (≈ 79.5 µM). The “Antifungal activity against P. viticola” value [10, 13] was “appreciable activity”.
In the case of `COc1cccc2c1C(=O)c1c(O)c3c(c(O)c1C2=O)C[C@@](O)(C(=O)CO)C[C@@H]3O[C@H]1C[C@H](N)[C@H](O)[C@H](C)O1` [Doxorubicin, reference compound], the IC50 [2] is reported as 0.9 µg/mL (≈ 1.66 µM), the IC50 [3] is reported as 1.45 µg/mL (≈ 2.67 µM) and the IC50 [5] is reported as > 5 µg/mL. It also gave an IC50 [6] of 0.8 µg/mL (≈ 1.47 µM), an IC50 [7] of 1.3 µg/mL (≈ 2.39 µM) and an IC50 [8] of 1.35 µg/mL (≈ 2.48 µM). It also gave an IC50 [9] of 0.24 µg/mL (≈ 0.442 µM).
For `C=C1C(=O)O[C@H]2[C@H]1CC/C(C)=C/CC[C@@]1(C)O[C@@H]21` [Parthenolide, reference compound], the IC50 [4] was 13.5 µg/mL (≈ 54.4 µM).
